Activity calls are given as the source filed them. The calls are words filed in the database; no cut-off is given here.
Experiments:
[1] = Antiproliferative activity against human MUTU-I cells after 24 hrs by Alamar blue assay; type: functional, cell-based
[2] = (§1) Antiproliferative activity against human DG75 cells after 72 hrs by Alamar blue assay; type: functional, cell-based; conditions: DG-75, 72 h
[3] = tested on: HL-60; assay: Induction of apoptosis in human HL60 cells expressing BCRP; type: functional, cell-based
[4] = tested on: MUTU-I; assay: Induction of apoptosis in human MUTU-I cells assessed as activation of caspase 3 and 7 at 10 uM after 8 hrs by Apotox-Glo Triplex assay; type: functional, cell-based
Procedure, shortened: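 Cells were seeded at 10,000/well and treated at 10 µM for 8 h. Caspase-Glo reagent (Apotox-Glo Triplex) was added, followed by brief orbital shaking and 30 min at room temperature, then a luminescence read. Vinblastine 100 nM was the positive control, with a Student's t-test against vehicle.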

[5] = tested on: PBMC; assay: Antiproliferative activity against human PBMC at 10 uM after 24 hrs by Alamar blue assay; type: cell-based
Procedure, shortened: (§2)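 Cells were treated with a single 10 µM dose for 24 h. PBMCs came from healthy-donor blood by Ficoll density separation and were kept in IMDM with 10% FBS. Viability was read by Alamar Blue fluorescence (590 nm, ex 544 nm) against untreated cells. Three independent experiments were run, with a Student's t-test against vehicle.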

[6] = (§3) Induction of apoptosis in human MUTU-I cells assessed as accumulation at pre-G1 phase at 10 uM after 24 hrs using propidium iodide staining by FACS analysis; type: functional
Procedure, shortened: (§4)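 Cells (7.5×10^5 per 5 mL) were treated, then washed in cold PBS and fixed overnight at 4 °C in 70% ethanol. They were stained with RNase A and propidium iodide for 30 min at 37 °C in the dark. Flow cytometry counted 10,000 gated cells, and the pre-G1 fraction was scored.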

[7] = tested on: MUTU-I; assay: (§5) Antiproliferative activity against human MUTU-I cells at 10 uM after 24 hrs by Alamar blue assay; type: functional; procedure, shortened: as §2
[8] = tested on: HL-60; assay: Induction of apoptosis in human HL60 cells; type: functional, cell-based
[9] = tested on: HL-60; assay: Induction of apoptosis in human HL60 cells expressing p-glycoprotein; type: functional, cell-based
[10] = tested on: DG-75; assay: Antiproliferative activity against human DG75 cells at 10 uM after 24 hrs by Alamar blue assay
[11] = tested on: MUTU-I; assay: as §3; type: functional; procedure, shortened: as §4
[12] = tested on: DG-75; assay: as §1; type: functional, cell-based
[13] = as §5; type: functional; procedure, shortened: as §2
[14] = Antiproliferative activity against human DG75 cells at 10 uM after 72 hrs by Alamar blue assay; type: functional, DG-75

O=C(O)C(Cc1ccc(O)cc1)NC(=O)C1CC2c3ccccc3C1c1ccccc12 (stereo unspecified)
EC50 [1]: > 100 µM

CC(=O)OCC12c3ccccc3C(CC1C#N)c1ccccc12 (stereo unspecified)
EC50 [2]: > 100 µM | EC50 [1]: 12.8 µM

CCOC(=O)/C=C/C12c3ccccc3C(CC1C#N)c1ccccc12 (stereo unspecified)
EC50 [2]: > 100 µM | EC50 [1]: 45.6 µM

CCOC(=O)N1CCN(C(=O)/C=C/c2c3ccccc3cc3ccccc23)CC1
Activity [3]: Active | Activity [4]: Active | Activity [5]: Non-toxic | Activity [6]: 54.7% | Activity [7]: Active | EC50 [2]: 11.6 µM | Activity [8]: Active | EC50 [1]: 5.4 µM | Activity [9]: Active | Activity [10]: Active

CCN(CC)C(=O)/C=C/c1c2ccccc2cc2ccccc12
EC50 [2]: 9.3 µM | EC50 [1]: 21.5 µM

CN(C)C(=O)/C=C/c1c2ccccc2cc2ccccc12
EC50 [2]: > 100 µM | EC50 [1]: 24.9 µM

CCN(CC)C(=O)O/N=C/C12c3ccccc3C(CC1C#N)c1ccccc12 (stereo unspecified)
Activity [3]: inactive | Activity [4]: inactive | Activity [5]: Non-toxic | Activity [11]: inactive | EC50 [2]: 3.1 µM | Activity [8]: inactive | EC50 [1]: 28.4 µM | Activity [9]: inactive

N#CC1CC2c3ccccc3C1(/C=N/OC(=O)c1ccccc1)c1ccccc12 (stereo unspecified)
EC50 [2]: 95.3 µM | EC50 [1]: 80.5 µM

CN(C(=O)C1CC2c3ccccc3C1(C=O)c1ccccc12)C1CCCCC1 (stereo unspecified)
Activity [3]: Active | EC50 [2]: > 100 µM | Activity [8]: Active | EC50 [1]: 40.6 µM | Activity [9]: Active

O=C(O)C1C2c3ccccc3C(c3ccccc32)C1C(=O)O (stereo unspecified)
EC50 [1]: > 100 µM

CN(C)C(=O)C1C2c3ccccc3C(c3ccccc32)C1C(=O)N(C)C (stereo unspecified)
EC50 [1]: > 100 µM

O=C(/C=C/c1c2ccccc2cc2ccccc12)N1CCCCC1
Activity [4]: Active | Activity [6]: 15.44% | EC50 [2]: > 100 µM | EC50 [1]: 1.9 µM

CNC(C)/C=C/c1c2ccccc2cc2ccccc12 (stereo unspecified)
EC50 [2]: > 100 µM | EC50 [1]: 62.9 µM

C1=C(CN2CCCCC2)C2c3ccccc3C1c1ccccc12
EC50 [2]: 10.2 µM | EC50 [1]: 31.5 µM

Cc1ccc(N2CCN(C(=O)/C=C/c3c4ccccc4cc4ccccc34)CC2)cc1
EC50 [2]: > 100 µM | EC50 [1]: 38.5 µM

CCN(CC)CC1C2c3ccccc3C(c3ccccc32)C1CN(CC)CC (stereo unspecified)
EC50 [2]: 51.8 µM | EC50 [1]: 65 µM

N#CC1CC2c3ccccc3C1(CO)c1ccccc12 (stereo unspecified)
EC50 [2]: > 100 µM | EC50 [1]: > 100 µM

CNC(=O)/C=C/C12c3ccccc3C(CC1C#N)c1ccccc12 (stereo unspecified)
EC50 [2]: > 100 µM | EC50 [1]: > 100 µM

CCNCC1CC2c3ccccc3C1c1ccccc12 (stereo unspecified)
EC50 [2]: > 100 µM | EC50 [1]: > 100 µM

COC(=O)C1=C(C(=O)OC)C2c3ccccc3C1c1ccccc12
Activity [12]: inactive | EC50 [1]: > 100 µM

CC[C@]1(O)C[C@@H]2CN(CCc3c([nH]c4ccccc34)[C@@](C(=O)OC)(c3cc4c(cc3OC)N(C)[C@H]3[C@@](O)(C(=O)OC)[C@H](OC(C)=O)[C@]5(CC)C=CCN6CC[C@]43[C@@H]65)C2)C1 [VINBLASTINE]
Activity [5]: Non-toxic | Activity [6]: 52.89% | Activity [7]: Active | Activity [10]: Active

CNC(=O)/C=C/c1c2ccccc2cc2ccccc12
EC50 [2]: > 100 µM | EC50 [1]: 62.5 µM

CC(=O)O/N=C/C12c3ccccc3C(CC1C#N)c1ccccc12 (stereo unspecified)
EC50 [2]: > 100 µM | EC50 [1]: 34.6 µM

CCOC(=O)C1CC2c3ccccc3C1c1ccccc12 (stereo unspecified)
EC50 [2]: > 100 µM | EC50 [1]: 55.4 µM

O=C(/C=C/c1c2ccccc2cc2ccccc12)N1CCCC1
EC50 [2]: 32.5 µM | EC50 [1]: 18.7 µM

COC(=O)C(Cc1ccc(O)cc1)NC(=O)C1CC2c3ccccc3C1c1ccccc12 (stereo unspecified)
EC50 [2]: 54.6 µM | EC50 [1]: 63 µM

c1ccc2c(c1)C1CC(CN3CCCCC3)C2c2ccccc21 (stereo unspecified)
EC50 [2]: 69.9 µM | EC50 [1]: 65.6 µM

c1ccc2c(c1)C1CC(CN3CCOCC3)C2c2ccccc21 (stereo unspecified)
EC50 [2]: 8.8 µM | EC50 [1]: 23.5 µM

N#C/C=C/C12c3ccccc3C(CC1C#N)c1ccccc12 (stereo unspecified)
EC50 [2]: > 100 µM | EC50 [1]: > 100 µM

Clc1ccc(COC(Cn2ccnc2)c2ccc(Cl)cc2Cl)c(Cl)c1 (stereo unspecified) [MICONAZOLE]
Activity [13]: >90% | Activity [14]: >90%

CN(CC1=CC2c3ccccc3C1c1ccccc12)C1CCCCC1
EC50 [2]: > 100 µM | EC50 [1]: 73.3 µM

COC(=O)C(CC(C)C)NC(=O)C1CC2c3ccccc3C1c1ccccc12 (stereo unspecified)
EC50 [1]: > 100 µM

N#CC1CC2c3ccccc3C1(C=O)c1ccccc12 (stereo unspecified)
EC50 [2]: > 100 µM | EC50 [1]: 31.7 µM

CC(C)CC(NC(=O)C1CC2c3ccccc3C1c1ccccc12)C(=O)O (stereo unspecified)
EC50 [1]: > 100 µM

CCOC(=O)C1=CC2c3ccccc3C1c1ccccc12
Activity [12]: inactive | EC50 [1]: > 100 µM

N#CC1CC2c3ccccc3C1(/C=N/O)c1ccccc12 (stereo unspecified)
EC50 [2]: > 100 µM | EC50 [1]: 20.4 µM

Clc1ccc(N2CCN(CC3CC4c5ccccc5C3c3ccccc34)CC2)cc1 (stereo unspecified)
EC50 [2]: > 100 µM | EC50 [1]: > 100 µM

O=[N+]([O-])c1ccc(/C=C/c2c3ccccc3cc3ccccc23)cc1
EC50 [2]: > 100 µM | EC50 [1]: 8.8 µM

N#C/C=C/c1c2ccccc2cc2ccccc12
EC50 [2]: > 100 µM | EC50 [1]: 21.2 µM

CNC(=O)CCC12c3ccccc3C(CC1C#N)c1ccccc12 (stereo unspecified)
EC50 [2]: > 100 µM | EC50 [1]: > 100 µM

CCOC(=O)CCC12c3ccccc3C(CC1C#N)c1ccccc12 (stereo unspecified)
EC50 [2]: > 100 µM | EC50 [1]: 29.3 µM

CN1CCN(C(=O)/C=C/c2c3ccccc3cc3ccccc23)CC1
Activity [3]: inactive | Activity [4]: inactive | Activity [5]: Non-toxic | Activity [11]: inactive | EC50 [2]: 62.1 µM | Activity [8]: inactive | EC50 [1]: 7.6 µM | Activity [9]: inactive

CCN(CC)C(=O)C1C2c3ccccc3C(c3ccccc32)C1C(=O)N(CC)CC (stereo unspecified)
EC50 [1]: > 100 µM

O=C(O)C1CC2c3ccccc3C1c1ccccc12 (stereo unspecified)
EC50 [1]: > 100 µM

CN(CC1CC2c3ccccc3C1c1ccccc12)C1CCCCC1 (stereo unspecified)
Activity [3]: inactive | EC50 [2]: 35.5 µM | Activity [8]: inactive | EC50 [1]: 23 µM | Activity [9]: inactive

CCOC(=O)/C=C/c1c2ccccc2cc2ccccc12
EC50 [2]: > 100 µM | EC50 [1]: 27.1 µM

c1ccc(NCC2CC3c4ccccc4C2c2ccccc23)cc1 (stereo unspecified)
EC50 [2]: > 100 µM | EC50 [1]: > 100 µM

CC(=O)/C=C/c1c2ccccc2cc2ccccc12
EC50 [2]: 7.6 µM | EC50 [1]: 21.8 µM

O=[N+]([O-])/C=C/c1c2ccccc2cc2ccccc12
Activity [3]: Active | Activity [4]: Active | Activity [5]: Toxic | Activity [6]: 31.43% | EC50 [2]: 1.5 µM | Activity [8]: Active | EC50 [1]: 3 µM | Activity [9]: Active

CCOC(=O)C1C2c3ccccc3C(c3ccccc32)C1C(=O)OCC (stereo unspecified)
EC50 [2]: > 100 µM | EC50 [1]: 89.4 µM

N#CC1CC2c3ccccc3C1(COC(=O)c1ccccc1)c1ccccc12 (stereo unspecified)
EC50 [2]: > 100 µM | EC50 [1]: 24.5 µM

CN(C)CC1CC2c3ccccc3C1c1ccccc12 (stereo unspecified)
EC50 [2]: > 100 µM | EC50 [1]: > 100 µM

CN1CCN(C(=O)C2CC3c4ccccc4C2c2ccccc23)CC1 (stereo unspecified)
EC50 [1]: > 100 µM

CNCC12c3ccccc3C(CC1C#N)c1ccccc12 (stereo unspecified)
EC50 [2]: > 100 µM | EC50 [1]: > 100 µM

— ChEMBL document CHEMBL3102711 (Eur J Med Chem, 2014)
